The source of these data is PubChem BioAssay.

Assay [1] is described as follows: inhibitors of TNFa-induced NFkB p65 translocation, primary screen, imaging, HUVEC, MLSMR starter and 10KST1 sets (AID 438;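 active = inhibition above 20% together with a positive visual image hit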;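 note: compound added about 3h40 before a 20 min TNFalpha stimulation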;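 for inhibition: signal is the nuclear over cytoplasmic p65 intensity ratio per well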). The settings on record: HUVEC TNFa-induced p65 nuclear translocation; cell count: measured here: nuclei count (cytotoxicity indicator), at 2.08 µM; inhibition: at 2 µM, stronger effect = higher value, 0% TNFa-plus-vehicle, 100% no-TNFa wells.
Assay [2] can be described thus: reduction of polyQ htt aggregates in cells – imaging, exon1htt(103Q)mCFP cells, high-content imaging, primary screen (AID 483;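 active = visual image review flags a hit and inhibition of aggregation exceeds 20%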;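 note: compound exposure lasted 3 days before fixation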;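 for nuclei count: percent of the per-plate median nuclei count of sample wells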). The settings on record: exon1htt(103Q)mCFP cell line, aggregate imaging, at 2 µM; inhibition of aggregation: stronger effect = higher value; nuclei count: measured here: cell count, toxicity.
A short description of assay [3]: endothelial E-selectin expression blockers – imaging, HUVEC, immunofluorescence, MLSMR starter and 10KST1 sets, primary screen (AID 487;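 active = visually confirmed hit in the image check and inhibition above 20%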;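 for inhibition: signal is fraction of cell area covered by stained E-selectin grains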;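 for nuclei count: 100% = median nuclei count of all wells on the same plate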). The settings on record: HUVEC TNFalpha-induced E-selectin immunofluorescence imaging, at 2 µM; inhibition: stronger effect = higher value; nuclei count: measured here: cell number, toxicity.
For assay [4], the target named is Voltage-gated potassium channel subunit beta-2 (Rattus norvegicus) (UniProt P62483). Nature of the assay: inhibitors of rat Kvbeta2 reductase activity – biochemical, NADPH fluorescence, primary screen (AID 622;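 active = fluorescence slope higher than the sample average by over 3 SD, cut at about -0.22 in these data, passing the limit was not always enough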;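 note: slope of raw intensity against log time taken from 70 to 1610 s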). The settings on record: recombinant KvBeta, 4-cyanobenzaldehyde reduction, at 10 µM, stronger effect = higher value.
Assay [5] shares this target. Nature of the assay: enhancers of rat Kvbeta2 NADPH turnover – biochemical, NADPH fluorescence, primary screen (AID 623).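 Note: fluorescence intensity change per second fitted from 20 to 320 s.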 As to conditions: Recombinant KvBeta, NADPH fluorescence decrease slope, 10 min; at 10 µM; stronger effect = lower value.
Assay [6] has as its target Muscarinic acetylcholine receptor M4 (Homo sapiens) (UniProt P08173). Nature of the assay: M4-linked GIRK flux change, two-sided – cell-based, HEK293 M4/GIRK, thallium flux, BTC-AM, M4 allosteric agonist project, primary screen (AID 625;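 active = fluorescence slope after compound addition differing from the mean of all tested samples at 99.7% confidence, mostly higher but some lower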;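 note: thallium influx through GIRK channels coupled to M4 in HEK293 cells with BTC-AM dye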). As to conditions: at 10 µM, actives lie on both sides. The method in brief: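 Material: M4/GIRK1/GIRK2 stable HEK293 cell line. Medium: pH 7.3 thallium assay buffer. Dosing: single compound concentration, 10 µM final. Schedule: 1 h dye loading, 2 min kinetic read. Measured by: kinetic fluorescence with BTC-AM dye. Read-out: post-addition slope, 15–24 s, of baseline-normalized fluorescence. Benchmarks: carbachol and DMSO controls.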

The nature of assay [7]: blockers of RIG-like receptor reporter activation – cell-based, Sendai virus stimulus, luciferase, 10K MLSCN set, TLR/RLR signaling modifier project, primary screen (AID 602276;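 active = inhibition at or above 50% at 10 µM; inactive = inhibition below 50%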;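 note: firefly luciferase from ISG56 promoter only with Renilla not read in this screen; 0% = Sendai virus plus DMSO and 100% = medium plus DMSO without virus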). The settings on record: HEK293 RL24 IRF3 luciferase reporter, at 10 µM, stronger effect = higher value. For orientation: Reporter assays use an easily measured gene product as a stand-in for the process of interest.

The nature of assay [8]: TLR3 IRF3 reporter activation blockers – cell-based, poly I:C stimulus, luciferase, 10K MLSCN set, primary screen (AID 602277;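 active = inhibition of the reporter signal at or above 50%; inactive = inhibition below 50%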). The settings on record: HEK293-TLR3 RL24 IRF3 luciferase reporter, at 10 µM, stronger effect = higher value.

Each structure is given as a SMILES string. Activity calls are given as the source filed them.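 Rule for the calls, unless noted: active = NADPH fluorescence slope more negative than the mean of all samples by about 3 SD, 99.7% confidence; inactive = the rest.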

Muscarinic acetylcholine receptor M4 (Homo sapiens), sequence (P08173 whole entry, looked up): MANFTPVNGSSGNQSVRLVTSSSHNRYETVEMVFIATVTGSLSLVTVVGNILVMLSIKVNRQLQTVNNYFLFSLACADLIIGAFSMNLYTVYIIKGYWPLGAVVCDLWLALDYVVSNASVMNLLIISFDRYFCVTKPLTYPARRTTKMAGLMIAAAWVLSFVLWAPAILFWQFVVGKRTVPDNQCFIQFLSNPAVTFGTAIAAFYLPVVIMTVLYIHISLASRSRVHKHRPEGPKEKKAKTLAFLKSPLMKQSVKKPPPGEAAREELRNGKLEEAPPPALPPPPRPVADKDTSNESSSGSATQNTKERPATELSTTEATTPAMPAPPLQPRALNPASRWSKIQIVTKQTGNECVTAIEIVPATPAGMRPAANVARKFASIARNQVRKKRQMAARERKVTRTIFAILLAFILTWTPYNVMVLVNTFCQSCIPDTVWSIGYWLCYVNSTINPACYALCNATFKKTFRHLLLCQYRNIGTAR
Voltage-gated potassium channel subunit beta-2 (Rattus norvegicus), sequence (P62483 whole entry, looked up): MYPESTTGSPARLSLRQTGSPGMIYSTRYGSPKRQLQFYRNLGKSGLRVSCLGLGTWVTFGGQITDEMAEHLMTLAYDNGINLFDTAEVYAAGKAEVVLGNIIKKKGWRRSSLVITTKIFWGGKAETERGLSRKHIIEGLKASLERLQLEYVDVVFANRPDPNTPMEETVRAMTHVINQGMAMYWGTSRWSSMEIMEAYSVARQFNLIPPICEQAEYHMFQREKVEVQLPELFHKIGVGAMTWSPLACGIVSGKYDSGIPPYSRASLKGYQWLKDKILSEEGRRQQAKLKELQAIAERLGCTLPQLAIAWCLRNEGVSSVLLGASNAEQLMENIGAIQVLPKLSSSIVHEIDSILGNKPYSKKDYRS

Usually inhibition stands for the drop in the measured response relative to a control, in per cent. `CCOC(=O)c1c(C)[nH]c(C=Nc2ccccc2)c1O`: the cell count in assay [1] came to 666. Further, the inhibition in assay [1] is 4.3% (inactive); in assay [3] it was -28.4% (inactive); in assay [7] it was -11% (inactive); in assay [8], -41.4% (inactive). Moreover, the inhibition of aggregation in assay [2] is 12.6% (inactive). For the same compound, the nuclei count in assay [2] came to 88.7%; in assay [3] it was 103%. The fluorescence slope in assay [4] is -0.598 (inactive); in assay [6], 0.00349 (inactive). Also, the NADPH fluorescence slope in assay [5] is 5.5e-06 (inactive).
As for `O=C1c2ccccc2C(O)(Cc2ccccc2)N1Cc1ccco1` (stereo not given), in assay [1], the cell count was 425. The inhibition was -2.9% (inactive) in assay [1], -110% (inactive) in assay [3], 8.83% (inactive) in assay [7] and 21.9% (inactive) in assay [8]. Further, the inhibition of aggregation in assay [2] is -10.1% (inactive). Also, the values for the nuclei count in assay [2] and in assay [3] were 96.8% and 131%, respectively. Moreover, the fluorescence slope is -0.554 (inactive) in assay [4] and 0.00578 (inactive) in assay [6]. Also, in assay [5], the NADPH fluorescence slope is -1.5e-05 (inactive).
As to `Cc1ccc(S(=O)(=O)CCc2nnc(NC(=O)c3cnccn3)s2)cc1`, the cell count in assay [1] came to 578. The inhibition in assay [1] was -46.9% (inactive); in assay [3] it was -82.9% (inactive); in assay [7] it was 10.8% (inactive); in assay [8], 22.5% (inactive). For the same compound, the inhibition of aggregation in assay [2] was -22.9% (inactive). The nuclei count in assay [2] amounted to 116%; in assay [3], 117%. Also, the fluorescence slope was -0.407 (inactive) in assay [4] and 0.00653 (inactive) in assay [6]. For the same compound, the NADPH fluorescence slope in assay [5] is -8.1e-06 (inactive).
As to `CCCC1C(C#N)=C(N)Oc2n[nH]c(C(C)(C)C)c21` (stereo not given), the cell count in assay [1] was found to be 330. For the same compound, the inhibition in assay [1] is -6.9% (inactive); in assay [3] it was 26.6% (inactive); in assay [7], 13.9% (inactive); in assay [8] it was 21.8% (inactive). In addition, the inhibition of aggregation in assay [2] is -30.2% (inactive). In addition, the nuclei count in assay [2] came to 102%; in assay [3], 115%. For the same compound, the fluorescence slope in assay [4] was -0.571 (inactive); in assay [6] it was 0.00609 (inactive). Further, the NADPH fluorescence slope in assay [5] was -3.1e-05 (inactive).
Turning to `O=C(CSc1nc(-c2ccco2)cc(C(F)(F)F)n1)N1CCCc2ccccc21`, the cell count in assay [1] turned out to be 700. For the same compound, the inhibition is 0% (inactive) in assay [1], -20.9% (inactive) in assay [3], 19% (inactive) in assay [7] and 13.4% (inactive) in assay [8]. In assay [2], the inhibition of aggregation is 3.1% (inactive). The nuclei count turned out to be 104% in assay [2] and 114% in assay [3]. The results for the fluorescence slope in assay [4] and in assay [6] were -0.585 (inactive) and 0.00488 (inactive), respectively. Also, the NADPH fluorescence slope in assay [5] is -2.5e-05 (inactive).
On to `CCn1c(SCC(=O)NCc2ccco2)nc2c(c1=O)SC(C)C2` (stereo not given), for which the cell count in assay [1] was 368. In addition, the inhibition in assay [1] was 8.3% (inactive); in assay [3], -14.8% (inactive); in assay [7] it was 4.07% (inactive); in assay [8] it was 9.1% (inactive). For the same compound, in assay [2], the inhibition of aggregation was -2.9% (inactive). Moreover, the figures for the nuclei count in assay [2] and in assay [3] were 101% and 115%, respectively. The fluorescence slope in assay [4] is -0.4 (inactive); in assay [6] it was 0.0058 (inactive). Also, the NADPH fluorescence slope in assay [5] is -0.000131 (inactive).
Take `O=C(Nc1ccccc1)N(CCN1CCOCC1)Cc1ccccc1F`: the cell count in assay [1] was determined as 665. Besides, the inhibition is -4.1% (inactive) in assay [1], -68% (inactive) in assay [3], -14.2% (inactive) in assay [7] and -15.8% (inactive) in assay [8]. Further, the inhibition of aggregation in assay [2] was -16.2% (inactive). In addition, the nuclei count in assay [2] was determined as 101%; in assay [3], 96.7%. Also, the fluorescence slope in assay [4] was -0.61 (inactive); in assay [6] it was 0.00376 (inactive). Besides, the NADPH fluorescence slope in assay [5] was 1.5e-05 (inactive).
Turning to `CC(=O)Nc1ccc(OC(=O)c2cccnc2)cc1`, in assay [1], the cell count is 367. Besides, the inhibition in assay [1] is 0.3% (inactive); in assay [3], -194% (inactive); in assay [7], -10.8% (inactive); in assay [8], -12.7% (inactive). Also, in assay [2], the inhibition of aggregation was -13.8% (inactive). In addition, the nuclei count in assay [2] was found to be 103%; in assay [3], 112%. Besides, the results for the fluorescence slope in assay [4] and in assay [6] were -0.318 (inactive) and 0.00601 (inactive), respectively. Moreover, the NADPH fluorescence slope in assay [5] is -4.9e-05 (inactive).
On to `O=c1c2c3c(sc2n2cnnc2n1CCc1ccccc1)CCCC3`, for which, in assay [1], the cell count worked out at 660. The inhibition in assay [1] is -1.4% (inactive); in assay [3], -171% (inactive); in assay [7], 2.46% (inactive); in assay [8] it was 2.39% (inactive). Also, the inhibition of aggregation in assay [2] was 3.7% (inactive). Besides, the nuclei count amounted to 99.9% in assay [2] and 130% in assay [3]. Moreover, the fluorescence slope in assay [4] was -0.543 (inactive); in assay [6] it was 0.00413 (inactive). Besides, in assay [5], the NADPH fluorescence slope is -2.6e-05 (inactive).
For `COCCN1C(=O)c2oc3c(C)cc(C)cc3c(=O)c2C1c1cccc(O)c1` (stereo not given), the cell count in assay [1] stood at 561. Moreover, the inhibition is -25% (inactive) in assay [1], -66% (inactive) in assay [3], 8.51% (inactive) in assay [7] and -1.3% (inactive) in assay [8]. For the same compound, the inhibition of aggregation in assay [2] is 6.4% (inactive). Besides, the figures for the nuclei count in assay [2] and in assay [3] were 95.1% and 120%, respectively. Besides, the fluorescence slope in assay [4] was -0.545 (inactive); in assay [6], 0.00558 (inactive). The NADPH fluorescence slope in assay [5] is -5.1e-05 (inactive).
`COc1cc(CC(=O)NCc2ccc3c(c2)OCO3)cc(OC)c1OC`: the cell count in assay [1] was 698. The inhibition in assay [1] was -7.8% (inactive); in assay [3] it was -43.8% (inactive); in assay [7], 6.85% (inactive); in assay [8], 10.7% (inactive). In assay [2], the inhibition of aggregation was -5.2% (inactive). Also, the nuclei count in assay [2] came to 142%; in assay [3], 124%. Further, the values for the fluorescence slope in assay [4] and in assay [6] were -0.519 (inactive) and 0.00565 (inactive), respectively. The NADPH fluorescence slope in assay [5] was -0.000135 (inactive).
`Cc1nn(-c2ccccc2)c2c1C(c1c(C)[nH]c(C#N)c1C)C(C#N)=C(N)O2` (stereo not given): the cell count in assay [1] stood at 565. Moreover, the inhibition is -13.4% (inactive) in assay [1], 15.4% (inactive) in assay [3], 8.98% (inactive) in assay [7] and 13% (inactive) in assay [8]. Further, the inhibition of aggregation in assay [2] is 9.2% (inactive). Further, the nuclei count in assay [2] amounted to 86%; in assay [3], 101%. For the same compound, the fluorescence slope in assay [4] was -0.391 (inactive); in assay [6], 0.00623 (inactive). Further, in assay [5], the NADPH fluorescence slope is 8.5e-05 (inactive).
With `O=C(Nc1ccccc1)N(Cc1cccnc1)Cc1ccco1`, in assay [1], the cell count stood at 335. Also, the inhibition in assay [1] was -0.7% (inactive); in assay [3], -36.9% (inactive); in assay [7] it was 18.2% (inactive); in assay [8], 14.3% (inactive). For the same compound, the inhibition of aggregation in assay [2] is 5.9% (inactive). Besides, the nuclei count in assay [2] amounted to 97.2%; in assay [3] it was 103%. Besides, the fluorescence slope was -0.463 (inactive) in assay [4] and 0.00427 (inactive) in assay [6]. For the same compound, the NADPH fluorescence slope in assay [5] is -3.6e-05 (inactive).
`CCC(Sc1ccc2nnc(-c3ccc(F)cc3)n2n1)C(=O)OC` (stereo not given): in assay [1], the cell count came out at 562. Further, the inhibition in assay [1] is -16.6% (inactive); in assay [3], -73.4% (inactive); in assay [7], 17.3% (inactive); in assay [8] it was 19.1% (inactive). Also, the inhibition of aggregation in assay [2] is 25.1% (inactive). Further, the nuclei count in assay [2] and in assay [3] was 117% each time. For the same compound, the fluorescence slope is -0.185 (inactive) in assay [4] and 0.00751 (inactive) in assay [6]. The NADPH fluorescence slope in assay [5] was -7e-06 (inactive).
Consider `CN1CC=C2C(C#N)=C(N)C(C#N)(C#N)C(c3cccc(Cl)c3Cl)C2C1` (stereo not given), for which the cell count in assay [1] was 566. Also, the inhibition in assay [1] is -8.5% (inactive); in assay [3], -13.9% (inactive); in assay [7] it was 8.89% (inactive); in assay [8], 9.8% (inactive). The inhibition of aggregation in assay [2] is -7.2% (inactive). Also, the figures for the nuclei count in assay [2] and in assay [3] were 110% and 99.2%, respectively. In addition, the fluorescence slope in assay [4] was -0.399 (inactive); in assay [6], 0.00362 (inactive). Also, in assay [5], the NADPH fluorescence slope was -0.000109 (inactive).
